Assay results: publication PMC7992179 (ACS Omega, 2021)

Columns and labels:
[1] = test system: motor coordination on rotating rod; assay: Neurotoxicity / minimal motor impairment, rotating rod; assay type: in vivo; settings: rod observed 5 min, mean ± SEM, 10 mice
Outline: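 White albino mice of either sex, 8–10 weeks, 25–35 g, were trained on a rotating rod (2.5 cm diameter, 25 cm high). After i.p. dosing (10, 30 or 50 mg/kg), motor coordination was scored over 5 min at 30 min and 4 h. Neurotoxicity meant failure to stay on the rod for 1 min. 10 mice per group; mean ± SEM.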

MCF-7 cell line = assay: MTT cytotoxicity assay in MCF-7 cells; assay type: cell-based, human; settings: 48 h, MTT
Outline: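 MCF-7 cells grown in Eagle's MEM with 10% FBS, 1% penicillin/streptomycin, 0.1 mM non-essential amino acids, 10 μg/mL insulin and 1 mM sodium pyruvate at 37 °C, 5% CO2. Trypsin/EDTA-harvested cells were seeded at 6 × 10^4 cells/mL and incubated overnight. Test compound (1–30 μM, or a fixed 30 μM screen against doxorubicin) was applied for 48 h. MTT 0.5 mg/mL for 4 h, DMSO, A570; % inhibition and IC50.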

PTZ-induced convulsions = PTZ-induced convulsions in mice; assay type: in vivo; settings: 5 mg/kg i.p., PTZ 70 mg/kg i.p., n = 10
Outline: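 Overnight-fasted albino mice (n = 10 per group) received test compound at 5 mg/kg i.p., suspended in carboxymethylcellulose and sonicated. Controls were vehicle, PTZ alone and lamotrigine (dose-finding at 1–5 mg/kg). Clonic seizures were induced with PTZ 70 mg/kg i.p. Recorded: latency, convulsion duration, number of convulsions, protection, and a 0–6 seizure score (6 = death). Mean ± SEM; one-way ANOVA with Dunnett's test versus the PTZ group.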

With “(1E,2Z)-N-[6-(2,3-Dichlorophenyl)-5-{(E)-[(2E)-3-phenylprop-2-en-1-ylidene]amino}-1,2,4-triazin-3-yl]prop-2-en-1-imine Zinc Chloride Coordinate Complex [4a]” the “time on Rod” value ([1]; dose 10 mg/kg i.p.) was 66.7 ± 15.1 s, the “time on Rod” value ([1]; dose 30 mg/kg i.p.) was 45.4 ± 10.3 s and the “time on Rod” value ([1]; dose 50 mg/kg i.p.) was 30.6 ± 4.2 s. For the same substance, the “IC50 ± SD” value (MCF-7 cell line; MCF-7, 1–30 μM) was “inactive”, the “% inhibition/stimulation” value (MCF-7 cell line; conc. 30 μM) was 0.00% and the “average duration of seizure” value (PTZ-induced convulsions; mean ± SEM) was 86.5 ± 5.0 s. The latency time (PTZ-induced convulsions; mean ± SEM) was 145.0 ± 23.4 s, the seizure score (PTZ-induced convulsions; mean ± SEM) was 15.0 ± 4.9 counts and the mortality (PTZ-induced convulsions) was 0.0 counts.
